# FLuc inhib CS = Photinus pyralis luciferase inhibition counter-screen. inhibition, % at 10 µM. P08659. ATPLite firefly luciferase biochemical luminescence, 10 min. hit rate 1.5% among 200,000;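 active = inhibition above about 50% when tested at 10 µM, limit read from the data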
# Target sequence (P08659 whole entry, looked up): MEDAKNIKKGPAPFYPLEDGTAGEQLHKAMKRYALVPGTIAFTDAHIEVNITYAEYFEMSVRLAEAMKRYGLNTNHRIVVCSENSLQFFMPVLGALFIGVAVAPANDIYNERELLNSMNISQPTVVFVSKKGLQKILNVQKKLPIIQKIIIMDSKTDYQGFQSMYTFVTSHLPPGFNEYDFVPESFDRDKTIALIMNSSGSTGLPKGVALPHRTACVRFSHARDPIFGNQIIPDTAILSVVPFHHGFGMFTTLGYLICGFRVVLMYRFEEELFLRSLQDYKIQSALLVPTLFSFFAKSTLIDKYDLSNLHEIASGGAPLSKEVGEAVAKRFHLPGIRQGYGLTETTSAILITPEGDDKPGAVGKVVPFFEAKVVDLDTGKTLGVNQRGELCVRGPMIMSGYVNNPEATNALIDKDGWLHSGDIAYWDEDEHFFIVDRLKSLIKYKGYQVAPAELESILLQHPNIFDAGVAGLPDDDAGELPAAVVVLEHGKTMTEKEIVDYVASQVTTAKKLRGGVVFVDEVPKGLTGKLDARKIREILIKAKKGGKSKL
# PPC-1+TRAIL kill = PPC-1 cancer cell killing with TRAIL present. cell killing (% activity), % at 4 µM or 5 µM. PPC-1 cells + TRAIL, ATPLite viability luminescence. hit rate 0.41% among 220,000;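 active = cell killing above 50% in the first pass at 4 µM, then a duplicate retest at 5 µM averaging 50% or more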
# FLuc stim CS = firefly luciferase counter-screen for stimulation assays | ATPlite luciferase biochemical, luminescence, 10 min; 0 = ATP-free wells, 1 = DMSO control | activation factor at 10 µM | 200,000 tested, under 10 active | AID 1027;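 active = luciferase activation factor, scaled between plate controls, of at least 2 with compound at 10 µM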
#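 System: cell-free luciferase reagent; medium: PBS as buffer for the ATP substrate; doses: test compounds dosed from 2 mM stocks in 100% DMSO; incubation: 10 min, room temperature; measured by: luminescence from luciferase reaction; read-out: luciferase activation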
# NF-kB expr up = compounds increasing NF-kB expression in human neuronal cells; AID 1239; hit rate 1.6% among 190,000; NF-kB reporter expression; stronger effect = higher value; fold change at 12.5 µM; in the data active = fold change above about 3.3
# TRAIL sens C8 = caspase-8 TRAIL sensitization; AID 624354; hit rate 1% among 360,000; NB7+C8 cells + TRAIL, ATPlite viability luminescence; inhibition (viability loss, TRAIL sensitization), % at 10 µM;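 active = compounds causing at least 50% loss of cell viability in the single-dose screen, relative to plate controls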
# APP 5'UTR act = APP 5'UTR luciferase reporter activation; SH-SY5Y APP 5'UTR luciferase reporter, luminescence; zero percent = DMSO vehicle wells; activation, % at 2 µM; hit rate 1% among 190,000;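 active = activation above a set limit, based on mean plus 3 SD of controls, cut at about 140% in these data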
# A number is an active result; – = inactive; · = no result given. This is a sample that favours compounds with a hit; in the whole collection about 2.2% have one here.
SMILES,FLuc inhib CS,PPC-1+TRAIL kill,FLuc stim CS,NF-kB expr up,TRAIL sens C8,APP 5'UTR act
Cc1ccc(Nc2ncnc3nc[nH]c23)cc1Cl,–,–,–,3.3,–,–
O=C(/C=C/c1ccccc1)Nc1ccc2c(c1)OCCO2,94,·,–,3.5,75,152
COc1ccc(/C=C2\CC/C(=C\c3ccc(OC)c(OC)c3)C2=O)cc1OC,66,–,–,–,64,–
COc1cccc(CNC(=O)c2cc3c(c(-c4cccc(-c5cccc(C#N)c5)c4)n2)[C@H](CCO)N(S(=O)C(C)(C)C)C3)c1 (some centres undefined),·,·,·,·,–,·
N#C/C(=N\Nc1ccccc1F)C(=N)N1CCCCC1,–,–,–,3.98,–,–
CCOC(=O)c1ccccc1N/C=C/C(=O)c1ccccc1,·,·,·,·,–,–
CN1CCN(c2ccc(-c3cccc(NC(=O)COc4ccccc4)c3)nn2)CC1,·,·,·,·,64,·
COc1cc2c(cc1OC)C(=O)C(Br)CC2 (centres undefined),·,·,·,·,–,·
O=C(c1[nH]c(C(F)(F)F)nc1-c1ccccc1)N1CCN(c2cccc(C(F)(F)F)n2)CC1,·,·,·,·,–,·
O=C(NC(=S)Nc1nc2ccc(F)cc2s1)c1ccco1,86.4,–,–,–,86.3,–
Cc1cc(C)n2c(NCc3ccccc3)c(-c3cc4ccccc4o3)nc2n1,·,·,·,·,–,·
COc1cccc(C(=O)O/N=C(\C)c2cnccn2)c1,65,–,–,–,–,–
COc1ccc(N2CC(C(=O)Nc3ccccc3C(=O)NCc3ccco3)CC2=O)cc1 (centres undefined),–,–,–,–,–,–
Cc1ccc(NC(=O)/C(Cl)=C/c2ccccc2)cc1C,–,–,–,9.1,–,139
Cc1cccc2sc(NNC(=O)c3cc(-c4cccs4)nc4ccccc34)nc12,–,–,–,–,50.4,–
Cc1ccc(/C=N/Nc2ccccn2)s1,·,·,·,·,–,·
Cc1cccc(NC(=O)c2ccc3c(c2)OCCO3)c1C,·,·,·,·,–,·
COc1ccc(-c2cc(C(=O)Nc3cccc(O)c3)no2)cc1,·,·,·,·,72.9,·
COc1ccc(/C=N/n2c(-c3cccs3)n[nH]c2=S)cc1,–,–,–,5.2,–,–
Oc1ccc(CN2CCC(Cc3ccccc3)CC2)c2cccnc12,–,–,–,–,·,–
O=C(NCc1cc(Cl)cc(Cl)c1)c1ccc2sc([C@H]3C[C@H](O)[C@@H](CO)O3)nc2c1,·,·,·,·,–,·
Cc1ccc(CN2CCN(/N=C/c3ccc(O)c(O)c3)CC2)cc1,·,·,·,·,–,·
CC1(C)CC(=O)C2=C(C1)OC1=C(C(=O)CC(C)(C)C1)C2c1ccc(O)cc1O,–,–,–,6.2,–,–
COc1ccc(C2=Nc3ccccc3NC(=O)C2N(CCc2ccccc2)C(=O)c2cccs2)cc1 (centres undefined),·,·,·,·,–,·
COc1cccc2c1C(=O)c1c(O)c3c(c(O)c1C2=O)C[C@@](O)(C(=O)CO)C[C@@H]3O[C@H]1C[C@H](N)[C@@H](O)[C@H](C)O1,·,·,·,·,57,·
SMILES,FLuc inhib CS,PPC-1+TRAIL kill,FLuc stim CS,NF-kB expr up,TRAIL sens C8,APP 5'UTR act
O=C(c1ccco1)n1c(=S)nc2ccccn21,68,–,–,5.4,–,–
Cc1csc(NC(=O)c2cncc(Br)c2)n1,50.0,–,–,3.34,–,–
C=C1CCc2c([nH]c3ccc(OCC(C)C)cc23)C1=O,·,·,·,·,89,·
Oc1ccc(Cl)cc1-c1cc(-c2ccco2)[nH]n1,–,–,–,–,–,–
Cc1ccc(OCc2ccc(C(=O)NN)o2)c([N+](=O)[O-])c1,·,–,·,·,–,·
CCc1cc(C(=O)NNC(=S)Nc2cccc(C)c2)cs1,51,–,–,–,–,162
O=C1CC(Sc2nnnn2C2CCCCC2)C(=O)N1c1ccccc1 (centres undefined),57,–,–,–,–,–
CC(OC(=O)c1ccc(S(C)(=O)=O)c([N+](=O)[O-])c1)C(=O)NC1C2CC3CC(C2)CC1C3 (centres undefined),·,·,·,·,73,·
Cc1ccc(-c2nn(-c3ccccc3)cc2CSC(=N)N)cc1,–,–,–,4.9,–,–
Nc1nc2ccc(N3CCOCC3)cc2s1,66,–,–,–,–,–
Cc1nc(N2CCOCC2)c2cc(-c3ccccc3)sc2n1,–,–,–,–,–,–
Cc1cc(C)c(C#N)c(OCC2CCCO2)n1 (centres undefined),·,·,·,·,–,·
CCOC(=O)[C@]12CCC=C1N(Cc1ccc3c(c1)OCO3)C(=O)[C@H](CC(=O)NCc1cccs1)C2,·,·,·,·,–,·
CC(C)NC(=S)N/N=C/c1sc(N2CCCCC2)nc1-c1cccs1,53,–,–,–,–,–
CC(=O)Nc1nccc(-c2cc(-c3ccccc3)no2)n1,·,–,·,·,·,·
Cc1ccc(-c2cc3nc(-c4ccccc4)cc(NCCCO)n3n2)cc1,·,·,·,·,–,·
COCCNC(=O)C1CCCN(C(=O)c2ccc3ccccc3n2)CC1 (centres undefined),·,·,·,·,–,·
CSCCC(NC(=O)c1ccc(Cl)c([N+](=O)[O-])c1)C(=O)N1CCN(C/C=C/c2ccccc2)CC1 (centres undefined),·,·,·,·,65,·
Cc1ccc(Cc2c(-c3cccc(Cl)c3)nc3c(C)cc(Br)cn23)cc1,·,·,·,·,–,·
Cc1ccsc1/C=N/NC(=O)c1ccccn1,–,–,–,–,–,–
CC(C)Cc1nnc(NC(=O)c2cc3c(s2)CCC3)s1,·,–,·,·,–,·
COCCNc1nc(-c2ccccc2F)c2sc(-c3ccccc3)cc2n1,·,·,·,·,–,·
COC(=O)[C@@]12C[C@@H](CC(=O)NCCCCc3ccccc3)C(=O)N(Cc3cccc4ccccc34)C1=CCC(C)(C)C2,·,·,·,·,–,·
Brc1ccc(-c2nnc3sc(CN4CCC5(CC4)OCCO5)cn23)cc1,–,–,–,–,66,–
CCOc1ccc2nc(NC(=O)c3ccco3)sc2c1,·,·,·,·,60.5,·
SMILES,FLuc inhib CS,PPC-1+TRAIL kill,FLuc stim CS,NF-kB expr up,TRAIL sens C8,APP 5'UTR act
COC(=O)c1ccc2nc(-c3ccc(Cl)cc3)c(Cc3ccsc3)n2c1,·,·,·,·,–,·
COC(=O)c1sc2nc3c(cc2c1N)COC(C)(C)C3,–,–,–,4.2,–,–
O=C(/C=C/Nc1ccc(Nc2ccccc2)cc1)c1cccs1,–,–,–,–,–,–
N#C/C(=C\c1ccc(N2CCCCC2)o1)C(=O)Nc1cccc(Br)c1,–,–,–,–,–,170
CC(C)Oc1ccc(F)cc1-c1cc(C(=O)Nc2ccc(C(C)(C)C)cc2)[nH]n1,·,·,·,·,–,·
COc1cc(Cl)cc(/C=C/c2ccc3ccccc3n2)c1OC(C)=O,–,–,–,–,–,155
CN1CCN(c2ccc(-c3cccc(NC(=O)COc4ccc(Cl)cc4)c3)nn2)CC1,·,·,·,·,62,·
Cc1ccccc1-c1nc2sc3c(c2c(=O)n1N)CCCC3,–,–,–,–,54,150
COCC(C)N=C1NN=C(c2c[nH]c3ccccc23)CS1 (centres undefined),–,–,–,–,–,–
